This is an account of results in paper PMC3270411 (Chemistry & biology, 2012).

Assay [1] deals with c-Jun phosphorylation (pSer73) in HeLa cells. The assay is described as follows: LanthaScreen TR-FRET c-Jun phosphorylation assay in HeLa cells. It is filed as cell-based. Conditions: read-out: p-c-Jun EC50 (nM) Hela; Hela cells, TNF-α stimulation, TR-FRET. A digest of the protocol:
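HeLa cells stably expressing GFP-c-Jun(1–79), 10,000/well in Opti-MEM with 0.5% charcoal/dextran-treated FBS, 25 mM Hepes pH 7.3, no phenol red; overnight. Pretreated 90 min with compound, then 30 min with 5 ng/ml TNF-α. Lysed in buffer containing 2 nM terbium anti-c-Jun pSer73 antibody; 60 min equilibration at room temperature. TR-FRET: excitation 340 nm, ratio Em 520/Em 490.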

Assay [2] concerns c-Jun phosphorylation (phospho Ser73) in A375 cells. It is filed as cell-based. To be noted: read-out: p-c-Jun EC50 (nM) A375; A375 cells, anisomycin stimulation, microscopy.
The test system of the next assay is JNK. The assay is described as follows: pulse-chase ATP-biotin binding kinetics assay in A375 cells. The format is cell-based. Conditions: 1μM compound, protection from ATP-biotin labeling. In outline:
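A375 cells treated with 1 μM test compound for 1–5 h, then washed three times in PBS. Lysed in NP-40/CHAPS buffer for 30 min at 4°C, cleared, and gel-filtered into HEPES kinase buffer (about 5–15 mg/ml protein). Lysate labelled with 5 μM ATP-biotin probe for 1 h, reduced with DTT, alkylated with iodoacetamide, and pulled down on streptavidin for 2 h. Read-out: SDS-PAGE and JNK immunoblot.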

The target in another assay is JNK3 (Homo sapiens, UniProt P53779). The assay is described as follows: in vitro covalent binding kinetics with purified JNK3. Conditions: 27 molar excess of compound. In outline: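 Purified JNK3 incubated with 1 μM test compound for varying times, then ATP-biotin probe 5 μM for 10 min. Protein denatured with an equal volume of 8 M urea and gel-filtered. Biotinylated protein captured on streptavidin beads for 2 h, washed, boiled 10 min at 95°C, run on SDS-PAGE and immunoblotted for JNK.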
Sequence of JNK3 (P53779 whole entry): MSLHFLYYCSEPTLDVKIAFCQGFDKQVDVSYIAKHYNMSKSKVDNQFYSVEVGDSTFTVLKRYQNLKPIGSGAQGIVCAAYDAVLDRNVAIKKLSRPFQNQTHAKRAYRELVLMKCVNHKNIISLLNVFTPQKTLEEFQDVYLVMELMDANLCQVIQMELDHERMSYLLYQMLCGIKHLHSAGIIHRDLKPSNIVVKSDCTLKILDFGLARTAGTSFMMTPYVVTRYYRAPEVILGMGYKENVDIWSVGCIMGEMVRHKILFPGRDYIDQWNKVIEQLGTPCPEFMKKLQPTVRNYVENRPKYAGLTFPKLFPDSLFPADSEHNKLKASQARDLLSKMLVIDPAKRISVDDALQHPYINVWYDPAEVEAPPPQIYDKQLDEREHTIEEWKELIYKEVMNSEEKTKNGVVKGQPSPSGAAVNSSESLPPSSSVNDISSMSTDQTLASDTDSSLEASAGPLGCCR

The test system of assay [3] is JNK1/2/3. The assay is described as follows: Z'-lyte JNK kinase assays, statements for JNK1/2/3 together. The format is biochemical.
In assay [4] the test system is c-Jun phosphorylation in HeLa and A375 cells. The assay is described as follows: cellular c-Jun phosphorylation, statements for both assay formats. The format is cell-based. To be noted: tested in parallel in HeLa and A375 formats.
A further assay concerns the target JNK1 (Homo sapiens, UniProt P45983). The assay is described as follows: intact protein and peptide mass spectrometry of inhibitor-labeled JNK1. The format is binding. To be noted: recombinant JNK1, 5-fold excess of compound; Cys 116.
Assay [5] deals with JNK1/2/3. The assay is described as follows: KinomeScan 400-kinase panel profiling. Conditions: 10 μM. The format is binding.
A further assay deals with MAPK8 (JNK1) (Homo sapiens, UniProt P45983). The assay is described as follows: Z'-lyte JNK1 kinase assay. It is filed as biochemical. To be noted: relative to JNK-IN-2.
Sequence of MAPK8 (JNK1) (P45983 whole entry): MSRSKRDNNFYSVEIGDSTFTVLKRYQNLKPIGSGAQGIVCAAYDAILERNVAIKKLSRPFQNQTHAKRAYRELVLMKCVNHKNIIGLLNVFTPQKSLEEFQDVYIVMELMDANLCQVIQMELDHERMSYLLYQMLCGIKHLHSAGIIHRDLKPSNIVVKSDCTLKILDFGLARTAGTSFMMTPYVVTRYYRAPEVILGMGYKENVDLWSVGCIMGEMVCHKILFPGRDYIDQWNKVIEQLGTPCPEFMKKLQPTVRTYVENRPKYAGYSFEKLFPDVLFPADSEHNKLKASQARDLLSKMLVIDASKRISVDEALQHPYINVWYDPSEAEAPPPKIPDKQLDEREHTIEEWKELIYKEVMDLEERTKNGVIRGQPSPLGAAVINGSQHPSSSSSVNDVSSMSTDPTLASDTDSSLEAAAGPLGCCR

Sequence of JNK1 (P45983 26-321 limits assumed): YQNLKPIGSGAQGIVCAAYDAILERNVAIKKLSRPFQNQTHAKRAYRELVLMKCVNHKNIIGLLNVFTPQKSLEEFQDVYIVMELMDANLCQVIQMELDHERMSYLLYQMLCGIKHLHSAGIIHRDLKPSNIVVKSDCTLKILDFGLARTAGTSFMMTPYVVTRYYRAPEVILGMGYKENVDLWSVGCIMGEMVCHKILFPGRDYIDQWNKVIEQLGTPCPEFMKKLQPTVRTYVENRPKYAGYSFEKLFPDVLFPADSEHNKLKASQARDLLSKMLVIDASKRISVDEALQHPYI

By EC50 is commonly meant the concentration needed to bring the measured effect to its halfway point. Take `C=CC(=O)Nc1cccc(C(=O)Nc2ccc(Nc3nccc(-c4cccnc4)n3)cc2)c1` [JNK-IN-5]: the EC50 is 118 nM in assay [1] and 32 nM in [2]. Moreover, the “incubation time required to modify JNK to background levels” value with JNK was “Three”. Moreover, at JNK3, the “time to completely label JNK3” value stood at 45 min. The “fold lower IC50 against JNK1, 2 and 3” value in the assay with JNK1/2/3 [3] (compared with JNK-IN-2) is reported as 500 fold.
As for `N#CC(c1ccnc(NCCc2cccnc2)n1)c1nc2ccccc2s1` (stereo not drawn) [AS601245, reference compound], the values for the concentration giving a half-maximal response (EC50) in assay [1] and in assay [2] were 2020 nM and 2400 nM, respectively. In addition, in [4], the “IC50s for inhibition of c-Jun phosphorylation in both assay formats” value is “micromolar range”.
As to `Cc1ccc(C(=O)Nc2ccc(Nc3nccc(-c4cccnc4)n3)cc2)cc1NC(=O)/C=C/CN(C)C` [JNK-IN-10], the EC50 in assay [1] turned out to be 173 nM; in [2], 141 nM.
In general, IC50 refers to the concentration that gives 50% inhibition. Consider `CN(C)C/C=C/C(=O)Nc1ccc(C(=O)Nc2cccc(Nc3nccc(-c4cccnc4)n3)c2)cc1` [JNK-IN-2], for which the EC50 was found to be 704 nM in assay [1] and 2400 nM in assay [2]. For the same molecule, on JNK1, the “covalent modification of JNK1 (mass spectrometry)” value is recorded as “covalent addition of one molecule”. For the same molecule, the IC50 on JNK1/2/3 [3] (read-out: IC50 for inhibition of JNK kinase activity, Z'-lyte assay format) was roughly 1000 nM.
Turning to `Oc1c2ccccc2c2c3c(cccc13)N=N2` [SP-600125], in assay [4], the “IC50s for inhibition of c-Jun phosphorylation in both assay formats” value is on record as “micromolar range”.
As to `Cc1ccc(NC(=O)c2ccc(NC(=O)/C=C/CN(C)C)cc2)cc1Nc1nccc(-c2cccnc2)n1` [JNK-IN-1], the “binding to JNK1/2/3 in kinase selectivity profiling” value with JNK1/2/3 [5] is “significant binding”. The “IC50 for inhibition of JNK kinase activity” value at JNK1/2/3 [3] (Z'-lyte assay format) is recorded as “single digit micromolar”.
For `CN(C)C/C=C/C(=O)NCc1ccc(C(=O)Nc2cccc(Nc3nccc(-c4cccnc4)n3)c2)cc1` [JNK-IN-4], the “fold increase in biochemical IC50 against JNK1” value on MAPK8 (JNK1) worked out at 3 fold.
